The test system of one data set is Klebsiella pneumoniae. The data set is described as follows: Antibacterial activity Klebsiella pneumoniae ATCC 13883 assessed as inhibition of visible bacterial growth incubated for 18 hrs by microbroth dilution assay. The class given is functional. The method, boiled down: (§1)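 CLSI broth microdilution. Strains streaked from glycerol stocks onto blood agar (16 h, 37 °C); single colonies grown in TSB at 37 °C, 220 rpm, to OD600 about 0.5. Diluted in MHB to 2 × 10^5 CFU/mL and mixed 1:1 with compounds serially diluted in MHB from DMSO stocks (colistin from water stocks), polypropylene plates. Sealed, 18 h at 37 °C, 600 rpm. MIC taken as lowest concentration preventing visible growth, three technical replicates.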

For data set [1], the system named is Escherichia coli. The data set is described as follows: Antibacterial activity Escherichia coli MCR-1 assessed as inhibition of visible bacterial growth incubated for 18 hrs by microbroth dilution assay. The format is functional. The method, boiled down: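 Colistin-resistant E. coli 25922 carrying MCR-1, grown from glycerol stock in kanamycin-supplemented TSB for 16 h at 37 °C, 220 rpm. Diluted 100-fold in kanamycin-supplemented TSB and grown to OD600 about 0.5, then diluted in MHB to 2 × 10^5 CFU/mL. Combined 1:1 with MHB serial dilutions of compounds. Sealed, 18 h at 37 °C, 600 rpm; lowest concentration without visible growth, triplicate technical replicates.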

For data set [2], the system named is Escherichia coli. The data set is described as follows: Antibacterial activity Escherichia coli ATCC 25922 assessed as inhibition of visible bacterial growth incubated for 18 hrs by microbroth dilution assay. The class given is functional. The method, boiled down: as §1
A further data set relates to Acinetobacter baumannii. Description: Antibacterial activity Acinetobacter baumannii ATCC 17961 assessed as inhibition of visible bacterial growth incubated for 18 hrs by microbroth dilution assay. The class given is functional. The method, boiled down:
as §1

The nature of data set [3]: Hemolytic activity in sheep red blood cell assessed as hemolysis at 1 to 128 ug/ml incubated for 1 hrs relative to control. The class given is toxicity, cell-based, Ovis aries, Erythrocyte. The conditions noted are these: sheep red blood cells (erythrocytes), at 1 to 128 µg/mL, dose 1-128 µg/ml, read-out: Activity. The method, boiled down: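 Defibrinated sheep erythrocytes washed five times in PBS with 0.002% Tween20 and normalized so the Triton control reads 2.5–3.0 at 415 nm. Mixed 1:1 with compound serial dilutions (128–1 μg/mL) and incubated 1 h at 37 °C, 500 rpm. Supernatant A415 is background-corrected with buffer and expressed as percent of 0.1% Triton X-100 (final). Run in triplicate.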

Another data set relates to Staphylococcus aureus. The data set is described as follows: Antibacterial activity Staphylococcus aureus USA300 assessed as inhibition of visible bacterial growth incubated for 18 hrs by microbroth dilution assay. The class given is functional. The procedure, abridged:
as §1

A further data set deals with Pseudomonas aeruginosa. Description: Antibacterial activity Pseudomonas aeruginosa PAO1 assessed as inhibition of visible bacterial growth incubated for 18 hrs by microbroth dilution assay. The format is functional. The procedure, abridged: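 CLSI broth microdilution. Colonies from blood agar (16 h, 37 °C) grown in TSB at 37 °C, 220 rpm, to OD600 about 0.5, then diluted in MHB to 2 × 10^5 CFU/mL. Added to DMSO-stock compounds serially diluted in MHB in polypropylene plates. Sealed, 18 h at 37 °C, 600 rpm. MIC = lowest concentration with no visible growth; three technical replicates.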

Values after ≈ are worked out from the molar mass of the structure shown. *1 amine or outer side, *2 acyl side, *3 side chain or, on linkers, in order; H or OH if unused. Where a SMILES comes first, the peptide text is derived from it. [ ]: non-standard residue; d: D form. The star is where a group is joined. ξ: configuration not given here. X1 = C[C@@H](N=[N+]=[N-])[C@H](N[*:1])C(=O)[*:2]; Octanoyl(7-Me) = CC(C)CCCCCC(=O)*; Hexanoyl(4ξ-Me) = CCC(C)CCC(=O)*; dOrn = NCCC[C@@H](N)C(=O)O; Orn = NCCC[C@H](N)C(=O)O

Take `CC[C@H](C)[C@H](NC(=O)[C@@H](NC(=O)[C@H](Cc1c[nH]c2ccccc12)NC(=O)[C@@H](CCCN)NC(=O)CNC(=O)[C@H](CCCN)NC(=O)[C@@H](CCCN)NC(=O)[C@@H](Cc1c[nH]c2ccccc12)NC(=O)[C@@H](Cc1ccc(O)cc1)NC(=O)[C@@H](CO)NC(=O)CCCCCC(C)C)[C@@H](C)N=[N+]=[N-])C(=O)N[C@@H](CC(N)=O)C(=O)NCC(=O)NCC(N)=O` ({Octanoyl(7-Me)}-[dS][dY][dW][dOrn][Orn]G[dOrn]W[X1]INGG-NH2): the minimum inhibitory concentration (MIC) with Klebsiella pneumoniae is 4 mg/L (≈ 2.43 µM); with Escherichia coli [1], 4 mg/L (≈ 2.43 µM); in the data set on Escherichia coli [2], 4 mg/L (≈ 2.43 µM); with Acinetobacter baumannii, 2 mg/L (≈ 1.21 µM); in the data set on Staphylococcus aureus it was greater than 32 mg/L; in the data set on Pseudomonas aeruginosa, 4 mg/L (≈ 2.43 µM). Besides, in data set [3], the hemolysis at 1 h was less than 0.1%.
For `CCC(C)CCC(=O)N[C@H](CC(N)=O)C(=O)N[C@H](Cc1ccc(O)cc1)C(=O)N[C@H](Cc1c[nH]c2ccccc12)C(=O)N[C@H](CCCN)C(=O)N[C@@H](CCCN)C(=O)NCC(=O)N[C@H](CCCN)C(=O)N[C@@H](C)C(=O)N[C@H](C(=O)N[C@H](C(=O)NCC(=O)N[C@@H](CO)C(N)=O)[C@@H](C)CC)[C@@H](C)O` (stereo partly specified) ({Hexanoyl(4ξ-Me)}-[dN][dY][dW][dOrn][Orn]G[dOrn]ATIGS-NH2), the MIC with Klebsiella pneumoniae is greater than 32 mg/L; in the data set on Escherichia coli [1], greater than 32 mg/L; with Escherichia coli [2] it was greater than 32 mg/L; in the data set on Acinetobacter baumannii, greater than 32 mg/L; in the data set with Staphylococcus aureus it was greater than 32 mg/L; with Pseudomonas aeruginosa, 32 mg/L (≈ 22.5 µM).
`CCC(C)CCC(=O)N[C@H](CC(N)=O)C(=O)N[C@H](Cc1ccc(O)cc1)C(=O)N[C@H](Cc1c[nH]c2ccccc12)C(=O)N[C@H](CCCN)C(=O)N[C@@H](CCCN)C(=O)N[C@@H](C)C(=O)N[C@H](CCCN)C(=O)N[C@@H](Cc1c[nH]c2ccccc12)C(=O)N[C@H](C(=O)N[C@H](C(=O)NCC(=O)N[C@@H](CO)C(N)=O)[C@@H](C)CC)[C@@H](C)O` (stereo partly specified) ({Hexanoyl(4ξ-Me)}-[dN][dY][dW][dOrn][Orn]A[dOrn]WTIGS-NH2): the MIC with Klebsiella pneumoniae is greater than 32 mg/L; in the data set with Escherichia coli [1] it was 32 mg/L (≈ 20.6 µM); in the data set on Escherichia coli [2], 32 mg/L (≈ 20.6 µM); with Acinetobacter baumannii, 32 mg/L (≈ 20.6 µM); with Staphylococcus aureus, greater than 32 mg/L; in the data set with Pseudomonas aeruginosa, 32 mg/L (≈ 20.6 µM).
On to `CCC(C)CCC(=O)N[C@H](CC(N)=O)C(=O)N[C@H](C)C(=O)N[C@H](Cc1c[nH]c2ccccc12)C(=O)N[C@H](CCCN)C(=O)N[C@@H](CCCN)C(=O)NCC(=O)N[C@H](CCCN)C(=O)N[C@@H](Cc1c[nH]c2ccccc12)C(=O)N[C@H](C(=O)N[C@H](C(=O)NCC(=O)N[C@@H](CO)C(N)=O)[C@@H](C)CC)[C@@H](C)O` (stereo partly specified) ({Hexanoyl(4ξ-Me)}-[dN][dA][dW][dOrn][Orn]G[dOrn]WTIGS-NH2), for which the minimal inhibitory concentration (MIC) in the data set on Klebsiella pneumoniae was greater than 32 mg/L; in the data set on Escherichia coli [1] it was greater than 32 mg/L; in the data set with Escherichia coli [2], greater than 32 mg/L; with Acinetobacter baumannii, greater than 32 mg/L; in the data set on Staphylococcus aureus, greater than 32 mg/L; with Pseudomonas aeruginosa it was 16 mg/L (≈ 11.1 µM).
As to `CCC(C)CCC(=O)N[C@H](CC(N)=O)C(=O)N[C@H](Cc1ccc(O)cc1)C(=O)N[C@H](Cc1c[nH]c2ccccc12)C(=O)N[C@H](CCCN)C(=O)N[C@@H](C)C(=O)NCC(=O)N[C@H](CCCN)C(=O)N[C@@H](Cc1c[nH]c2ccccc12)C(=O)N[C@H](C(=O)N[C@H](C(=O)NCC(=O)N[C@@H](CO)C(N)=O)[C@@H](C)CC)[C@@H](C)O` (stereo partly specified) ({Hexanoyl(4ξ-Me)}-[dN][dY][dW][dOrn]AG[dOrn]WTIGS-NH2), the minimal inhibitory concentration (MIC) is greater than 32 mg/L in the data set with Klebsiella pneumoniae; greater than 32 mg/L in the data set with Escherichia coli [1]; greater than 32 mg/L in the data set with Escherichia coli [2]; greater than 32 mg/L in the data set with Acinetobacter baumannii; greater than 32 mg/L with Staphylococcus aureus; 32 mg/L (≈ 21.4 µM) in the data set with Pseudomonas aeruginosa.

Source of the values: ChEMBL document CHEMBL5380865, “Linearization of the Brevicidine and Laterocidine Lipopeptides Yields Analogues That Retain Full Antibacterial Activity” (J Med Chem, 2023).
